Assay results from ChEMBL document CHEMBL1150675, “Chemical constituents of Calophyllum brasiliense. 2. Structure of three new coumarins and cancer chemopreventive activity of 4-substituted coumarins” (J Nat Prod, 2003).

test system: Raji; assay: Inhibition of TPA-induced EBV-early antigen activation in human Raji cells assessed as early antigen activation at 32 nmol after 48 hrs relative to control; assay type: cell-based; parameters: scale not given: the % may be the effect or the level left; conditions: human gammaherpesvirus 4
In short: (§1)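 Raji cells at 10^6 cells/mL are harvested and induced in RPMI 1640/10% FCS with 4 mM n-butyric acid and 32 pmol TPA (20 ng/mL). Compound is added in DMSO at 32, 16, 3.2 or 0.32 nmol (mol ratio to TPA). After 48 h at 37 °C, EA-positive cells are counted blind (≥500 cells) as % versus TPA-only control ± SD. IC50 is the mol ratio to TPA giving 50% inhibition.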

Row | Structure (SMILES) | Activity
1 | CCCc1cc(=O)oc2c3c(c4c(c12)OC(C)(C)C=C4)O[C@H](C)[C@@H](C)[C@@H]3O [CALANOLIDE A] | 0%
2 | CCCc1cc(=O)oc2c(C(=O)C(C)CC)c(O)c(CC=C(C)C)c(O)c12 (stereo unspecified) | 0%
3 | CCCc1cc(=O)oc2c(C(=O)c3ccccc3)c(O)c3c(c12)OC(C)(C)C=C3 [BRASIMARIN A] | 0%
4 | CCCc1cc(=O)oc2c3c(c4c(c12)OC(C)(C)C=C4)O[C@H](C)[C@H](C)[C@@H]3O [CALANOLIDE C] | 0%

test system: not listed separately; assay: Cytotoxicity against human Raji cells assessed as cell viability at 0.32 nmol after 48 hrs by trypan blue staining; assay type: cell-based; conditions: read-out: Activity
In short: (§2)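 Raji cells grown to 106 cells/mL, pelleted and resuspended in RPMI 1640 with 10% FCS plus 4 mM n-butyric acid and 32 pmol TPA (20 ng/mL in DMSO), with test compound in DMSO (32, 16, 3.2 or 0.32 nmol; 1000–10 mol ratio/TPA). Viability counted after 48 h at 37 °C by hemocytometer with Trypan Blue; at least 60% survival required.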

Row | Structure (SMILES) | viability at 48 h, 0.32 nmol
5 | CCCc1cc(=O)oc2c3c(c4c(c12)OC(C)(C)C=C4)O[C@H](C)[C@@H](C)[C@@H]3O [CALANOLIDE A] | > 80%
6 | CCCc1cc(=O)oc2c(C(=O)C(C)CC)c(O)c(CC=C(C)C)c(O)c12 (stereo unspecified) | > 80%
7 | CCCc1cc(=O)oc2c(C(=O)c3ccccc3)c(O)c3c(c12)OC(C)(C)C=C3 [BRASIMARIN A] | > 80%
8 | CCCc1cc(=O)oc2c3c(c4c(c12)OC(C)(C)C=C4)O[C@H](C)[C@H](C)[C@@H]3O [CALANOLIDE C] | > 80%

test system: Raji; assay: Inhibition of TPA-induced EBV-early antigen activation in human Raji cells assessed as early antigen activation at 16 nmol after 48 hrs relative to control; assay type: cell-based; parameters: scale not given: the % may be the effect or the level left; conditions: human gammaherpesvirus 4; in short: as §1

Row | Structure (SMILES) | Activity
9 | CCCc1cc(=O)oc2c3c(c4c(c12)OC(C)(C)C=C4)O[C@H](C)[C@@H](C)[C@@H]3O [CALANOLIDE A] | 27.7%
10 | CCCc1cc(=O)oc2c(C(=O)C(C)CC)c(O)c(CC=C(C)C)c(O)c12 (stereo unspecified) | 13.7%
11 | CCCc1cc(=O)oc2c(C(=O)c3ccccc3)c(O)c3c(c12)OC(C)(C)C=C3 [BRASIMARIN A] | 33.3%
12 | CCCc1cc(=O)oc2c3c(c4c(c12)OC(C)(C)C=C4)O[C@H](C)[C@H](C)[C@@H]3O [CALANOLIDE C] | 35.1%

test system: not listed separately; assay: Cytotoxicity against human Raji cells assessed as cell viability at 32 nmol after 48 hrs by trypan blue staining; assay type: cell-based; conditions: read-out: Activity; in short: as §2

Row | Structure (SMILES) | viability at 48 h, 32 nmol
13 | CCCc1cc(=O)oc2c3c(c4c(c12)OC(C)(C)C=C4)O[C@H](C)[C@@H](C)[C@@H]3O [CALANOLIDE A] | 60%
14 | CCCc1cc(=O)oc2c(C(=O)C(C)CC)c(O)c(CC=C(C)C)c(O)c12 (stereo unspecified) | 60%
15 | CCCc1cc(=O)oc2c(C(=O)c3ccccc3)c(O)c3c(c12)OC(C)(C)C=C3 [BRASIMARIN A] | 70%
16 | CCCc1cc(=O)oc2c3c(c4c(c12)OC(C)(C)C=C4)O[C@H](C)[C@H](C)[C@@H]3O [CALANOLIDE C] | 70%

test system: not listed separately; assay: Inhibition of TPA-induced EBV-early antigen activation in human Raji cells assessed as early antigen activation after 48 hrs relative to control; assay type: cell-based, human gammaherpesvirus 4; conditions: not given; in short: as §1

Row | IC50 | Structure (SMILES)
17 | 290 molar ratio | CCCc1cc(=O)oc2c3c(c4c(c12)OC(C)(C)C=C4)O[C@H](C)[C@@H](C)[C@@H]3O [CALANOLIDE A]
18 | 170 molar ratio | CCCc1cc(=O)oc2c(C(=O)C(C)CC)c(O)c(CC=C(C)C)c(O)c12 (stereo unspecified)
19 | 349 molar ratio | CCCc1cc(=O)oc2c(C(=O)c3ccccc3)c(O)c3c(c12)OC(C)(C)C=C3 [BRASIMARIN A]
20 | 351 molar ratio | CCCc1cc(=O)oc2c3c(c4c(c12)OC(C)(C)C=C4)O[C@H](C)[C@H](C)[C@@H]3O [CALANOLIDE C]

test system: not listed separately; assay: Cytotoxicity against human Raji cells assessed as cell viability at 16 nmol after 48 hrs by trypan blue staining; assay type: cell-based; conditions: read-out: Activity; in short: as §2

Row | Structure (SMILES) | viability at 48 h, 16 nmol
21 | CCCc1cc(=O)oc2c3c(c4c(c12)OC(C)(C)C=C4)O[C@H](C)[C@@H](C)[C@@H]3O [CALANOLIDE A] | > 80%
22 | CCCc1cc(=O)oc2c(C(=O)C(C)CC)c(O)c(CC=C(C)C)c(O)c12 (stereo unspecified) | > 80%
23 | CCCc1cc(=O)oc2c(C(=O)c3ccccc3)c(O)c3c(c12)OC(C)(C)C=C3 [BRASIMARIN A] | > 80%
24 | CCCc1cc(=O)oc2c3c(c4c(c12)OC(C)(C)C=C4)O[C@H](C)[C@H](C)[C@@H]3O [CALANOLIDE C] | > 80%

test system: Raji; assay: Inhibition of TPA-induced EBV-early antigen activation in human Raji cells assessed as early antigen activation at 0.32 nmol after 48 hrs relative to control; assay type: cell-based; parameters: scale not given: the % may be the effect or the level left; conditions: human gammaherpesvirus 4; in short: as §1

Row | Structure (SMILES) | Activity
25 | CCCc1cc(=O)oc2c3c(c4c(c12)OC(C)(C)C=C4)O[C@H](C)[C@@H](C)[C@@H]3O [CALANOLIDE A] | 92.5%
26 | CCCc1cc(=O)oc2c(C(=O)C(C)CC)c(O)c(CC=C(C)C)c(O)c12 (stereo unspecified) | 84.2%
27 | CCCc1cc(=O)oc2c(C(=O)c3ccccc3)c(O)c3c(c12)OC(C)(C)C=C3 [BRASIMARIN A] | 93.8%
28 | CCCc1cc(=O)oc2c3c(c4c(c12)OC(C)(C)C=C4)O[C@H](C)[C@H](C)[C@@H]3O [CALANOLIDE C] | 94.3%

test system: Raji; assay: Inhibition of TPA-induced EBV-early antigen activation in human Raji cells assessed as early antigen activation at 3.2 nmol after 48 hrs relative to control; assay type: cell-based; parameters: scale not given: the % may be the effect or the level left; conditions: human gammaherpesvirus 4; in short: as §1

Row | Structure (SMILES) | Activity
29 | CCCc1cc(=O)oc2c3c(c4c(c12)OC(C)(C)C=C4)O[C@H](C)[C@@H](C)[C@@H]3O [CALANOLIDE A] | 66.6%
30 | CCCc1cc(=O)oc2c(C(=O)C(C)CC)c(O)c(CC=C(C)C)c(O)c12 (stereo unspecified) | 50.6%
31 | CCCc1cc(=O)oc2c(C(=O)c3ccccc3)c(O)c3c(c12)OC(C)(C)C=C3 [BRASIMARIN A] | 72.1%
32 | CCCc1cc(=O)oc2c3c(c4c(c12)OC(C)(C)C=C4)O[C@H](C)[C@H](C)[C@@H]3O [CALANOLIDE C] | 74%

test system: not listed separately; assay: Cytotoxicity against human Raji cells assessed as cell viability at 3.2 nmol after 48 hrs by trypan blue staining; assay type: cell-based; conditions: read-out: Activity; in short: as §2

Row | Structure (SMILES) | viability at 48 h, 3.2 nmol
33 | CCCc1cc(=O)oc2c3c(c4c(c12)OC(C)(C)C=C4)O[C@H](C)[C@@H](C)[C@@H]3O [CALANOLIDE A] | > 80%
34 | CCCc1cc(=O)oc2c(C(=O)C(C)CC)c(O)c(CC=C(C)C)c(O)c12 (stereo unspecified) | > 80%
35 | CCCc1cc(=O)oc2c(C(=O)c3ccccc3)c(O)c3c(c12)OC(C)(C)C=C3 [BRASIMARIN A] | > 80%
36 | CCCc1cc(=O)oc2c3c(c4c(c12)OC(C)(C)C=C4)O[C@H](C)[C@H](C)[C@@H]3O [CALANOLIDE C] | > 80%
